Measurements published in ChEMBL document CHEMBL5303300, “EUbOPEN Chemogenomics Library - Multiplex” (2023).
Values joined by “and” are separate entries in the source; they are usually repeats but may differ in a detail not shown here. Equal entries are not always repeated.

System: HEK-293T
Assay: Multiplex assay against HEK293T
Type: toxicity, cell-based
Conditions: human, number of replicates 2
Procedure, shortened: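 Compound was added to live cells that had been stained at seeding with Hoechst33342, BioTracker Green Microtubule Cytoskeleton Dye, MitoTracker Red and Annexin V Alexa Fluor 680, and imaging followed on a CQ1 microscope at 37°C and 5% CO2. CellPathfinder machine-learning gating divided cells into Hoechst high-intensity objects or normal cells, normal cells into healthy, pyknosed or fragmented nuclei, and pyknosed cells into mitotic or apoptotic. Tubulin, mitochondrial-mass and membrane-permeability phenotypes are per cents of healthy-nucleus cells.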

[1] = 12 h, 10 µM, compound concentration 10 uM
[2] = 24 h, 10 µM, compound concentration 10 uM
[3] = 48 h, 10 µM, compound concentration 10 uM
[4] = 12 h, 1 µM, compound concentration 1 uM
[5] = 24 h, 1 µM, compound concentration 1 uM
[6] = 48 h, 1 µM, compound concentration 1 uM

With CC(=O)O[C@H]1C(=O)[C@@]2(C)[C@H]([C@H](OC(=O)c3ccccc3)[C@]3(O)C[C@H](OC(=O)[C@H](O)[C@@H](NC(=O)c4ccccc4)c4ccccc4)C(C)=C1C3(C)C)[C@]1(OC(C)=O)CO[C@@H]1C[C@@H]2O [PACLITAXEL] the “Population Apoptotic (%)” value [1] was 60% and 50% and 49% and 45%, the “Population Fragmented Nuclei (%)” value [1] was 3% and 1% and 2% and the “Population Healthy Nuclei (%)” value [1] was 74% and 80% and 77%. The “Population Hoechst High Intensity Objects (%)” value [1] was 6% and 9% and 5% and 7%, the “Population Membrane Permeable-Phenotype (%)” value [1] was 0% and the “Population Mitochondria Different-Phenotype (%)” value [1] was 48% and 39% and 43% and 50%. The “Population Mitotic Cells (%)” value [1] was 39% and 49% and 50% and 54%, the “Population Normal (%)” value [1] was 93% and 90% and 94% and 92% and the “Population Pyknosed Nuclei (%)” value [1] was 22% and 17% and 20%. The “Population Tubulin-Different-Phenotype (%)” value [1] was 52% and 56% and 58% and 57%, the “Total Cell Count” value [1] was 418 and 518 and 523 and 401 and the “Population Apoptotic (%)” value [2] was 65% and 51% and 71% and 68%. For the same compound, the “Population Fragmented Nuclei (%)” value [2] was 3% and 4% and 2%, the “Population Healthy Nuclei (%)” value [2] was 81% and 82% and 77% and the “Population Hoechst High Intensity Objects (%)” value [2] was 9% and 12% and 10% and 8%. For the same compound, the “Population Membrane Permeable-Phenotype (%)” value [2] was 0%, the “Population Mitochondria Different-Phenotype (%)” value [2] was 45% and 43% and 58% and the “Population Mitotic Cells (%)” value [2] was 35% and 48% and 28% and 31%. For the same compound, the “Population Normal (%)” value [2] was 90% and 87% and 89% and 91%, the “Population Pyknosed Nuclei (%)” value [2] was 15% and 14% and 18% and the “Population Tubulin-Different-Phenotype (%)” value [2] was 56% and 47%. For the same compound, the “Total Cell Count” value [2] was 442 and 490 and 384 and 517, the “Population Apoptotic (%)” value [3] was 71% and 81% and 64% and 73% and the “Population Fragmented Nuclei (%)” value [3] was 3% and 2% and 4%. For the same compound, the “Population Healthy Nuclei (%)” value [3] was 88% and 89% and 84% and 83%, the “Population Hoechst High Intensity Objects (%)” value [3] was 11% and 9% and the “Population Membrane Permeable-Phenotype (%)” value [3] was 0%. The “Population Mitochondria Different-Phenotype (%)” value [3] was 44% and 41% and 50%, the “Population Mitotic Cells (%)” value [3] was 28% and 18% and 35% and 26% and the “Population Normal (%)” value [3] was 88% and 90%. The “Population Pyknosed Nuclei (%)” value [3] was 7% and 10% and 13%, the “Population Tubulin-Different-Phenotype (%)” value [3] was 59% and 58% and 62% and the “Total Cell Count” value [3] was 478 and 469 and 500 and 350.
CCN1C(=O)N(c2c(F)c(OC)cc(OC)c2F)Cc2cnc3[nH]c(CN4CCOCC4)cc3c21 [PEMIGATINIB] was tested, and the “Population Apoptotic (%)” value [4] was 58% and 63%, the “Population Fragmented Nuclei (%)” value [4] was 3% and the “Population Healthy Nuclei (%)” value [4] was 82% and 83%. For the same compound, the “Population Hoechst High Intensity Objects (%)” value [4] was 7% and 9%, the “Population Membrane Permeable-Phenotype (%)” value [4] was 3% and 0% and the “Population Mitochondria Different-Phenotype (%)” value [4] was 15% and 20%. The “Population Mitotic Cells (%)” value [4] was 41% and 36%, the “Population Normal (%)” value [4] was 92% and 90% and the “Population Pyknosed Nuclei (%)” value [4] was 13%. For the same compound, the “Population Tubulin-Different-Phenotype (%)” value [4] was 51% and 60%, the “Total Cell Count” value [4] was 617 and 677 and the “Population Apoptotic (%)” value [1] was 64% and 53%. The “Population Fragmented Nuclei (%)” value [1] was 4% and 2%, the “Population Healthy Nuclei (%)” value [1] was 83% and 87% and the “Population Hoechst High Intensity Objects (%)” value [1] was 12% and 8%. For the same compound, the “Population Membrane Permeable-Phenotype (%)” value [1] was 2%, the “Population Mitochondria Different-Phenotype (%)” value [1] was 31% and 18% and the “Population Mitotic Cells (%)” value [1] was 35% and 46%. For the same compound, the “Population Normal (%)” value [1] was 87% and 91%, the “Population Pyknosed Nuclei (%)” value [1] was 11% and 9% and the “Population Tubulin-Different-Phenotype (%)” value [1] was 77% and 68%. For the same compound, the “Total Cell Count” value [1] was 550 and 620, the “Population Apoptotic (%)” value [5] was 41% and 56% and the “Population Fragmented Nuclei (%)” value [5] was 8% and 7%. For the same compound, the “Population Healthy Nuclei (%)” value [5] was 82% and 83%, the “Population Hoechst High Intensity Objects (%)” value [5] was 7% and 8% and the “Population Membrane Permeable-Phenotype (%)” value [5] was 3% and 1%. For the same compound, the “Population Mitochondria Different-Phenotype (%)” value [5] was 7% and 5%, the “Population Mitotic Cells (%)” value [5] was 58% and 43% and the “Population Normal (%)” value [5] was 92% and 91%. For the same compound, the “Population Pyknosed Nuclei (%)” value [5] was 9%, the “Population Tubulin-Different-Phenotype (%)” value [5] was 29% and 30% and the “Total Cell Count” value [5] was 1042 and 1171. For the same compound, the “Population Apoptotic (%)” value [2] was 52% and 58%, the “Population Fragmented Nuclei (%)” value [2] was 4% and 5% and the “Population Healthy Nuclei (%)” value [2] was 86% and 89%. The “Population Hoechst High Intensity Objects (%)” value [2] was 12% and 11%, the “Population Membrane Permeable-Phenotype (%)” value [2] was 1% and the “Population Mitochondria Different-Phenotype (%)” value [2] was 19% and 16%. The “Population Mitotic Cells (%)” value [2] was 47% and 41%, the “Population Normal (%)” value [2] was 87% and 88% and the “Population Pyknosed Nuclei (%)” value [2] was 8% and 4%. For the same compound, the “Population Tubulin-Different-Phenotype (%)” value [2] was 71% and 61%, the “Total Cell Count” value [2] was 678 and 726 and the “Population Apoptotic (%)” value [6] was 17%. The “Population Fragmented Nuclei (%)” value [6] was 14% and 12%, the “Population Healthy Nuclei (%)” value [6] was 83% and 84% and the “Population Hoechst High Intensity Objects (%)” value [6] was 7% and 9%. The “Population Membrane Permeable-Phenotype (%)” value [6] was 6% and 2%, the “Population Mitochondria Different-Phenotype (%)” value [6] was 0% and the “Population Mitotic Cells (%)” value [6] was 82%. For the same compound, the “Population Normal (%)” value [6] was 92% and 90%, the “Population Pyknosed Nuclei (%)” value [6] was 2% and 3% and the “Population Tubulin-Different-Phenotype (%)” value [6] was 10% and 18%. The “Total Cell Count” value [6] was 2805 and 2683, the “Population Apoptotic (%)” value [3] was 33% and 24% and the “Population Fragmented Nuclei (%)” value [3] was 9% and 10%. The “Population Healthy Nuclei (%)” value [3] was 87% and 86%, the “Population Hoechst High Intensity Objects (%)” value [3] was 13% and 12% and the “Population Membrane Permeable-Phenotype (%)” value [3] was 3% and 4%. The “Population Mitochondria Different-Phenotype (%)” value [3] was 2% and 4%, the “Population Mitotic Cells (%)” value [3] was 66% and 75% and the “Population Normal (%)” value [3] was 86% and 87%. The “Population Pyknosed Nuclei (%)” value [3] was 3%, the “Population Tubulin-Different-Phenotype (%)” value [3] was 55% and the “Total Cell Count” value [3] was 1120 and 944.
CNS(=O)(=O)c1ccc(N(C)C)c(Nc2ncnc3cc(OC)c(OC)cc23)c1 was tested, and the “Population Apoptotic (%)” value [4] was 51% and 45%, the “Population Fragmented Nuclei (%)” value [4] was 3% and 2% and the “Population Healthy Nuclei (%)” value [4] was 81% and 83%. For the same compound, the “Population Hoechst High Intensity Objects (%)” value [4] was 5% and 8%, the “Population Membrane Permeable-Phenotype (%)” value [4] was 2% and the “Population Mitochondria Different-Phenotype (%)” value [4] was 17% and 12%. For the same compound, the “Population Mitotic Cells (%)” value [4] was 48% and 54%, the “Population Normal (%)” value [4] was 94% and 91% and the “Population Pyknosed Nuclei (%)” value [4] was 14%. The “Population Tubulin-Different-Phenotype (%)” value [4] was 37% and 34%, the “Total Cell Count” value [4] was 547 and 550 and the “Population Apoptotic (%)” value [1] was 47% and 54%. For the same compound, the “Population Fragmented Nuclei (%)” value [1] was 2% and 3%, the “Population Healthy Nuclei (%)” value [1] was 87% and 88% and the “Population Hoechst High Intensity Objects (%)” value [1] was 7%. For the same compound, the “Population Membrane Permeable-Phenotype (%)” value [1] was 2% and 1%, the “Population Mitochondria Different-Phenotype (%)” value [1] was 26% and 24% and the “Population Mitotic Cells (%)” value [1] was 52% and 45%. For the same compound, the “Population Normal (%)” value [1] was 92%, the “Population Pyknosed Nuclei (%)” value [1] was 9% and 8% and the “Population Tubulin-Different-Phenotype (%)” value [1] was 59%. For the same compound, the “Total Cell Count” value [1] was 607, the “Population Apoptotic (%)” value [5] was 45% and 47% and the “Population Fragmented Nuclei (%)” value [5] was 5% and 7%. The “Population Healthy Nuclei (%)” value [5] was 86% and 84%, the “Population Hoechst High Intensity Objects (%)” value [5] was 7% and 6% and the “Population Membrane Permeable-Phenotype (%)” value [5] was 3% and 1%. The “Population Mitochondria Different-Phenotype (%)” value [5] was 4%, the “Population Mitotic Cells (%)” value [5] was 54% and 52% and the “Population Normal (%)” value [5] was 92% and 93%. The “Population Pyknosed Nuclei (%)” value [5] was 8%, the “Population Tubulin-Different-Phenotype (%)” value [5] was 13% and 17% and the “Total Cell Count” value [5] was 888 and 859. The “Population Apoptotic (%)” value [2] was 53% and 62%, the “Population Fragmented Nuclei (%)” value [2] was 3% and 5% and the “Population Healthy Nuclei (%)” value [2] was 89% and 87%. For the same compound, the “Population Hoechst High Intensity Objects (%)” value [2] was 8% and 11%, the “Population Membrane Permeable-Phenotype (%)” value [2] was 1% and the “Population Mitochondria Different-Phenotype (%)” value [2] was 16% and 20%. For the same compound, the “Population Mitotic Cells (%)” value [2] was 46% and 37%, the “Population Normal (%)” value [2] was 91% and 88% and the “Population Pyknosed Nuclei (%)” value [2] was 7%. For the same compound, the “Population Tubulin-Different-Phenotype (%)” value [2] was 51% and 49%, the “Total Cell Count” value [2] was 699 and 675 and the “Population Apoptotic (%)” value [6] was 18% and 9%. The “Population Fragmented Nuclei (%)” value [6] was 13% and 11%, the “Population Healthy Nuclei (%)” value [6] was 83% and 85% and the “Population Hoechst High Intensity Objects (%)” value [6] was 7% and 8%. The “Population Membrane Permeable-Phenotype (%)” value [6] was 5% and 3%, the “Population Mitochondria Different-Phenotype (%)” value [6] was 0% and the “Population Mitotic Cells (%)” value [6] was 81% and 90%. The “Population Normal (%)” value [6] was 92% and 91%, the “Population Pyknosed Nuclei (%)” value [6] was 3% and the “Population Tubulin-Different-Phenotype (%)” value [6] was 5%. The “Total Cell Count” value [6] was 2132 and 1975, the “Population Apoptotic (%)” value [3] was 20% and 37% and the “Population Fragmented Nuclei (%)” value [3] was 11% and 8%. The “Population Healthy Nuclei (%)” value [3] was 86% and 87%, the “Population Hoechst High Intensity Objects (%)” value [3] was 12% and the “Population Membrane Permeable-Phenotype (%)” value [3] was 3% and 2%. For the same compound, the “Population Mitochondria Different-Phenotype (%)” value [3] was 2%, the “Population Mitotic Cells (%)” value [3] was 80% and 62% and the “Population Normal (%)” value [3] was 87%. For the same compound, the “Population Pyknosed Nuclei (%)” value [3] was 2% and 4%, the “Population Tubulin-Different-Phenotype (%)” value [3] was 39% and the “Total Cell Count” value [3] was 1182 and 985.
